Experiments:
[1] = system: Hippocampus; assay: Toxic epileptiform activity in C57BL/6 mouse CA3 region of hippocampus assessed as frequency of spike activity at 50 uM by electrophysiolgy method (reference value: 0.94 +/- 0.06 Hz); format: toxicity, tissue-based
In short: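 Mouse hippocampal slices with extracellular recording from the CA3 pyramidal cell body layer. Compound (10 μM) or DHPG (50 μM) was bath-applied, and the frequency of spontaneous spikes was compared with baseline. n = 6 per agent, paired t test.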

[2] = system: Mus musculus; assay: Toxicity in C57BL/6 mouse assessed as seizure activity at 1 or 3 mg/kg, ip administered as single dose measured after 5 mins; settings: in vivo
[3] = system: Mus musculus; assay: Toxicity in C57BL/6 mouse assessed as seizure activity at 1 mg/kg, ip administered as single dose measured after 5 mins; format: organism-based; settings: in vivo
In short: (§1)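 Male C57Bl/6 mice (25−30 g) dosed ip in 10% Tween 80 at 10 mL/kg: the mGlu5 ago-PAM at 1 or 3 mg/kg, the mGlu1 PAMs at 100 mg/kg. Behaviour was monitored continuously for 3 h and scored on a modified Racine scale (0−5).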

[4] = biological target: T1, Metabotropic glutamate receptor 1 (Homo sapiens, UniProt Q13255); assay: Negative allosteric modulation of human mGlu1 receptor in HEK293 cells assessed as potentiation of glutamate-induced calcium mobiliztion by Fluo-4AM dye based fluorescence analysis; format: functional, cell-based
Target sequence in this assay (Q13255 whole entry): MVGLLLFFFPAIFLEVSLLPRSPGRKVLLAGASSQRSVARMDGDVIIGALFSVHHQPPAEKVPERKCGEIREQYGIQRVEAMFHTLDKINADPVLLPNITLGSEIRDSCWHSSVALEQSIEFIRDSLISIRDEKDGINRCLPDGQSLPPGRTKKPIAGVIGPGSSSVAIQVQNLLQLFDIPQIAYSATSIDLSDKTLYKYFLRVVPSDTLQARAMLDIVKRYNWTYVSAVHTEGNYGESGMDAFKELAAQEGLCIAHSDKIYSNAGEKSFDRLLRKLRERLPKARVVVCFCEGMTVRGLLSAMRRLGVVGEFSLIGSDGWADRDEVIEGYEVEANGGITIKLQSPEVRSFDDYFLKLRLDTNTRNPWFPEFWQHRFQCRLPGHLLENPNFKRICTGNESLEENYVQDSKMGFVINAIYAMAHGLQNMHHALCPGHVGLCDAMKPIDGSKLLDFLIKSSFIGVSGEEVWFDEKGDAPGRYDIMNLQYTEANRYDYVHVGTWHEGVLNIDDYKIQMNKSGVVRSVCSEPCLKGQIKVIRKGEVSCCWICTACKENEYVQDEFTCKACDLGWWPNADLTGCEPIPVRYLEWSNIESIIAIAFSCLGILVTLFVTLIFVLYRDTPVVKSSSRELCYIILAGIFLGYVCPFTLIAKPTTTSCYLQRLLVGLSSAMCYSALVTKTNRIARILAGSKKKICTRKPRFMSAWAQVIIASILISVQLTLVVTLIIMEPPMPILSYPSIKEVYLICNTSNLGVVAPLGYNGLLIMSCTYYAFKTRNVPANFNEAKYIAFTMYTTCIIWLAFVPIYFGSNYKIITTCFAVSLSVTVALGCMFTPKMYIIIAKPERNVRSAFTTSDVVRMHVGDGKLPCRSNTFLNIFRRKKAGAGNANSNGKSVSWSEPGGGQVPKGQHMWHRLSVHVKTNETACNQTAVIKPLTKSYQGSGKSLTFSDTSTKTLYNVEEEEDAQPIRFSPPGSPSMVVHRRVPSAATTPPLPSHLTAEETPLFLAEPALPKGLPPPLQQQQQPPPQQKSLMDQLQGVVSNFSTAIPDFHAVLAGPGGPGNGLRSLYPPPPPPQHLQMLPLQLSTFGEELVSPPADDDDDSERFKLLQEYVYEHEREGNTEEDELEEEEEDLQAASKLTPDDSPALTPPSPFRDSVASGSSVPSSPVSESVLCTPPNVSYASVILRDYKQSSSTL

[5] = biological target: Metabotropic glutamate receptor 1 (Rattus norvegicus, UniProt P23385); assay: Positive allosteric modulation of rat mGlu1 receptor assessed as potentiation of glutamate-induced calcium mobiliztion by cell based assay; format: functional
In short: (§2)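 Rat mGlu1 WT calcium mobilization concentration-response curves. EC50 and % Glu Max were derived from the curves.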

[6] = system: Plasma; assay: Drug metabolism in rat plasma assessed as 5-chloro-2-(2-chloro-4-(3-methylfuran-2-carboxamido)phenylcarbamoyl)benzoic acid level at 10 uM after 4 hrs by mass spectrometry; format: ADME, cell-free
[7] = system: Plasma; assay: Drug metabolism in human plasma assessed as N-(4-amino-3-chlorophenyl)-3-methylfuran-2-carboxamide level at 10 uM after 4 hrs by mass spectrometry; format: ADME, cell-free
[8] = biological target: Cytochrome P450 2C9 (Homo sapiens, UniProt P11712); assay: Inhibition of CYP2C9 in human liver microsomes by LC-MS/MS analysis; format: ADME
[9] = biological target: T2, Metabotropic glutamate receptor 4 (Homo sapiens, UniProt Q14833); assay: Positive allosteric modulation of human mGlu4 receptor assessed as potentiation of glutamate-induced calcium mobiliztion by cell based assay; format: functional
[10] = Ratio of drug level in brain to plasma of Sprague-Dawley rat at 0.2 mg/kg, iv after 0.25 hrs by LC-MS/MS analysis; settings: read-out: BPR
[11] = Plasma clearance in Sprague-Dawley rat at 0.2 mg/kg, iv by LC-MS/MS analysis
[12] = biological target: Metabotropic glutamate receptor 8 (Homo sapiens) (UniProt O00222); assay: Positive allosteric modulation of mGlu8 receptor (unknown origin) assessed as potentiation of glutamate-induced response by cell-based assay
In short: (§3)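 Selectivity counterscreen at the other mGlu subtypes using the standard fold-shift paradigm. Compound was tested at 10 μM against the glutamate concentration-response curve, and the shift of that curve was read.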

[13] = biological target: T1, Metabotropic glutamate receptor 1; assay: Positive allosteric modulation of human mGlu1 receptor in HEK293 cells assessed as potentiation of glutamate-induced calcium mobiliztion by Fluo-4AM dye based fluorescence analysis relative to glutamate; format: functional, cell-based
Target sequence in this assay (Q13255 19-1194 limits assumed): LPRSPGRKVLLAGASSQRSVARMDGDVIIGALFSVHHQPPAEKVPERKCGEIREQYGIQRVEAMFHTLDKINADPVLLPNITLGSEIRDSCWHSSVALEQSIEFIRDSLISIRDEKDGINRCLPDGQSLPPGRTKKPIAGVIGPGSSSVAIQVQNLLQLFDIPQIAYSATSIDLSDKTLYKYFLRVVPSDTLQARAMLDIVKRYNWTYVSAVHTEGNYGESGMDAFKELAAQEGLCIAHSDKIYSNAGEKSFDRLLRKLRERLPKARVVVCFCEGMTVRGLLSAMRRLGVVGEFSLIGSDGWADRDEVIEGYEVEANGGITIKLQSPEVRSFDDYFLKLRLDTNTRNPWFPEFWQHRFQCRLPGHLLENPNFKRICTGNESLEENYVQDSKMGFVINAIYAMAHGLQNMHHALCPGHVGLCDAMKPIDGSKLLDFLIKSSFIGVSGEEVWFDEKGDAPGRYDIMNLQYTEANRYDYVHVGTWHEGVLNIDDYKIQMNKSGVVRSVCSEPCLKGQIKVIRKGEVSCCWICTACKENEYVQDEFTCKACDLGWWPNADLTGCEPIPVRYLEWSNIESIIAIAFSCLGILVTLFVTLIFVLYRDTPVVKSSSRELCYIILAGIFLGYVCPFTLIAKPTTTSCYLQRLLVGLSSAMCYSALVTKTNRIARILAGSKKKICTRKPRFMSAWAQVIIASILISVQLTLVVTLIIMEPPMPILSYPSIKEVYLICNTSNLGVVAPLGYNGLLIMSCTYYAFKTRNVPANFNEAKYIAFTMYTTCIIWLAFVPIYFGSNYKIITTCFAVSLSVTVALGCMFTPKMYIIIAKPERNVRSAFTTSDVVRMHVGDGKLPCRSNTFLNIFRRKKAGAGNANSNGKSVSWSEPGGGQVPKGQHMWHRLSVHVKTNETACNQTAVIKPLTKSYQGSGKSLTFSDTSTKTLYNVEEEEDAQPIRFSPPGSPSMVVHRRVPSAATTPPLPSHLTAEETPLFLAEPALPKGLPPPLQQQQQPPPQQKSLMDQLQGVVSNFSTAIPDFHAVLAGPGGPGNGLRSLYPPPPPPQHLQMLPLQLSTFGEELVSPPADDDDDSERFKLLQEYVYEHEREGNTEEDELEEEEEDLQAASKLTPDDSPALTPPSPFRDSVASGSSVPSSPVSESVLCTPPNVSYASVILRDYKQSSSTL

[14] = Intrinsic clearance in human liver microsomes at 1 uM by LC-MS/MS analysis; format: ADME; settings: read-out: CLH
[15] = biological target: Metabotropic glutamate receptor 3 (Homo sapiens) (UniProt Q14832); assay: Positive allosteric modulation of mGlu3 receptor (unknown origin) assessed as potentiation of glutamate-induced response by cell-based assay; in short: as §3
[16] = system: Plasma; assay: Metabolic stability in human plasma; format: ADME, cell-free
In short: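 Compound incubated at 10 μM in rat or human plasma at 37 °C. Samples taken at 0 and 4 h were analysed by mass spectrometry for parent and metabolites.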

[17] = system: Plasma; assay: Drug metabolism in rat plasma assessed as 4-chloro-2-(2-chloro-4-(3-methylfuran-2-carboxamido)phenylcarbamoyl)benzoic acid level at 10 uM after 4 hrs by mass spectrometry; format: ADME, cell-free
[18] = system: Plasma; assay: Drug metabolism in human plasma assessed as 4-chloro-2-(2-chloro-4-(3-methylfuran-2-carboxamido)phenylcarbamoyl)benzoic acid level at 10 uM after 4 hrs by mass spectrometry; format: ADME, cell-free
[19] = system: Brain; assay: Drug concentration in C57BL/6 mouse brain at 100 mg/kg, ip administered as single dose; format: ADME, organism-based; settings: in vivo, read-out: Drug uptake
[20] = biological target: Metabotropic glutamate receptor 1 (Rattus norvegicus) (UniProt P23385); assay: Positive allosteric modulation of rat mGlu1 receptor assessed as potentiation of glutamate-induced calcium mobiliztion by cell based assay relative to glutamate; format: functional; in short: as §2
[21] = system: Mus musculus; assay: Toxicity in C57BL/6 mouse assessed as seizure activity at 100 mg/kg, ip administered as single dose measured for 3 hrs; format: organism-based; settings: in vivo; in short: as §1
[22] = system: Plasma; assay: Drug metabolism in human plasma assessed as 5-chloro-2-(2-chloro-4-(3-methylfuran-2-carboxamido)phenylcarbamoyl)benzoic acid level at 10 uM after 4 hrs by mass spectrometry; format: ADME, cell-free
[23] = biological target: Cytochrome P450 3A4 (Homo sapiens, UniProt P08684); assay: Inhibition of CYP3A4 in human liver microsomes by LC-MS/MS analysis; format: ADME
[24] = biological target: T1, Metabotropic glutamate receptor 1; assay: Positive allosteric modulation of human mGlu1 receptor in HEK293 cells assessed as potentiation of glutamate-induced calcium mobiliztion at 10 uM by Fluo-4AM dye based fluorescence analysis; format: functional, cell-based
Target sequence in this assay (Q13255 19-1194 limits assumed): as above

[25] = system: Plasma; assay: Metabolic stability in rat plasma; format: ADME, cell-free
[26] = biological target: T1, Metabotropic glutamate receptor 1; assay: Positive allosteric modulation of human mGlu1 receptor in HEK293 cells assessed as potentiation of glutamate-induced calcium mobiliztion by Fluo-4AM dye based fluorescence analysis; format: functional, cell-based; settings: read-out: EC50
Target sequence in this assay (Q13255 whole entry): as the sequence (Q13255 whole entry) above

[27] = system: Rattus norvegicus; assay: Volume of distribution at steady state in Sprague-Dawley rat at 0.2 mg/kg, iv by LC-MS/MS analysis; settings: in vivo
[28] = Mean residence time in Sprague-Dawley rat at 0.2 mg/kg, iv by LC-MS/MS analysis; settings: in vivo
[29] = biological target: Metabotropic glutamate receptor 2 (Homo sapiens) (UniProt Q14416); assay: Positive allosteric modulation of mGlu2 receptor (unknown origin) assessed as potentiation of glutamate-induced response by cell-based assay; in short: as §3
[30] = biological target: T1, Metabotropic glutamate receptor 1; assay: Agonist activity at human mGlu1 receptor in HEK293 cells assessed as calcium mobilization at 10 uM by Fluo-4AM dye based fluorescence analysis; format: functional, cell-based
Target sequence in this assay (Q13255 19-1194 limits assumed): as the sequence (Q13255 19-1194 limits assumed) above

[31] = biological target: Metabotropic glutamate receptor 7 (Homo sapiens) (UniProt Q14831); assay: Positive allosteric modulation of mGlu7 receptor (unknown origin) assessed as potentiation of glutamate-induced response by cell-based assay; in short: as §3
[32] = biological target: T2, Metabotropic glutamate receptor 4; assay: Positive allosteric modulation of human mGlu4 receptor assessed as potentiation of glutamate-induced calcium mobiliztion by cell based assay relative to PHCCC
[33] = Drug concentration in Sprague-Dawley rat brain at 0.2 mg/kg, iv after 0.25 hrs by LC-MS/MS analysis; settings: read-out: Drug uptake
[34] = biological target: Metabotropic glutamate receptor 5 (Homo sapiens) (UniProt P41594); assay: Positive allosteric modulation of mGlu5 receptor (unknown origin) assessed as potentiation of glutamate-induced response by cell-based assay; in short: as §3
[35] = biological target: Cytochrome P450 2D6 (Homo sapiens, UniProt P10635); assay: Inhibition of CYP2D6 in human liver microsomes by LC-MS/MS analysis; format: ADME
[36] = Half life in Sprague-Dawley rat at 0.2 mg/kg, iv by LC-MS/MS analysis; settings: in vivo
[37] = system: Plasma; assay: Drug metabolism in rat plasma assessed as N-(4-amino-3-chlorophenyl)-3-methylfuran-2-carboxamide level at 10 uM after 4 hrs by mass spectrometry; format: ADME, cell-free
[38] = Plasma concentration in Sprague-Dawley rat at 0.2 mg/kg, iv after 0.25 hrs by LC-MS/MS analysis
[39] = biological target: T3, Cytochrome P450 1A2 (Homo sapiens, UniProt P05177); assay: Inhibition of CYP1A2 in human liver microsomes by LC-MS/MS analysis; format: ADME
T3 sequence (P05177 whole entry): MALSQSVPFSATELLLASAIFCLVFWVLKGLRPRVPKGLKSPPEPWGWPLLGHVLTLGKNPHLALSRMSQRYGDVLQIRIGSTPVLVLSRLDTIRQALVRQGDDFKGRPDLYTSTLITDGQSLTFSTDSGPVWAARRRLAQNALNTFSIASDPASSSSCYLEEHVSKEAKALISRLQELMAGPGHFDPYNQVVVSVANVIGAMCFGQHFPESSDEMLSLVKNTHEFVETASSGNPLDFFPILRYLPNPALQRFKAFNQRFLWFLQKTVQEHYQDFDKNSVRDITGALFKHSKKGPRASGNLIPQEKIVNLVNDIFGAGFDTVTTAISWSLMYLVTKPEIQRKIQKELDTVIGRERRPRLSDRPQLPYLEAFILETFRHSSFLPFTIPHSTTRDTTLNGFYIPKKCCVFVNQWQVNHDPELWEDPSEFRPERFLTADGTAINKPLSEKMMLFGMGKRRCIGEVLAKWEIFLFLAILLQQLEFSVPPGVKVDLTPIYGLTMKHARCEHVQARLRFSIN

[40] = biological target: Metabotropic glutamate receptor 6 (Homo sapiens) (UniProt O15303); assay: Positive allosteric modulation of mGlu6 receptor (unknown origin) assessed as potentiation of glutamate-induced response by cell-based assay; in short: as §3
[41] = system: Plasma; assay: Fraction unbound in human plasma; format: ADME, cell-free
[42] = system: Plasma; assay: Fraction unbound in rat plasma; format: ADME, cell-free

Cytochrome P450 3A4, sequence (P08684 whole entry): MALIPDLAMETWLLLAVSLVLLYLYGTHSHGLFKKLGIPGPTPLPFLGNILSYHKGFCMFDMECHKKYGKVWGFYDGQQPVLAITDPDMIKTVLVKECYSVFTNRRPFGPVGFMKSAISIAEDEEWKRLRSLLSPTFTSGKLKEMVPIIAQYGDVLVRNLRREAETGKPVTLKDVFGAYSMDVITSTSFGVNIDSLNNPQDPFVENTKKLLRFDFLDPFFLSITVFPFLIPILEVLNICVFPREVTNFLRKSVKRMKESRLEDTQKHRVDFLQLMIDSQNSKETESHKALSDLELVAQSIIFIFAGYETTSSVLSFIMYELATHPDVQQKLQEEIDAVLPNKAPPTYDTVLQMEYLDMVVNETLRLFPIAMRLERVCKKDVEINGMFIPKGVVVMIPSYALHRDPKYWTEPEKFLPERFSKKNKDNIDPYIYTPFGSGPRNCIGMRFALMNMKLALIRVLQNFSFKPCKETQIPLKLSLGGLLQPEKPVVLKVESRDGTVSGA
Cytochrome P450 2D6, sequence (P10635 whole entry): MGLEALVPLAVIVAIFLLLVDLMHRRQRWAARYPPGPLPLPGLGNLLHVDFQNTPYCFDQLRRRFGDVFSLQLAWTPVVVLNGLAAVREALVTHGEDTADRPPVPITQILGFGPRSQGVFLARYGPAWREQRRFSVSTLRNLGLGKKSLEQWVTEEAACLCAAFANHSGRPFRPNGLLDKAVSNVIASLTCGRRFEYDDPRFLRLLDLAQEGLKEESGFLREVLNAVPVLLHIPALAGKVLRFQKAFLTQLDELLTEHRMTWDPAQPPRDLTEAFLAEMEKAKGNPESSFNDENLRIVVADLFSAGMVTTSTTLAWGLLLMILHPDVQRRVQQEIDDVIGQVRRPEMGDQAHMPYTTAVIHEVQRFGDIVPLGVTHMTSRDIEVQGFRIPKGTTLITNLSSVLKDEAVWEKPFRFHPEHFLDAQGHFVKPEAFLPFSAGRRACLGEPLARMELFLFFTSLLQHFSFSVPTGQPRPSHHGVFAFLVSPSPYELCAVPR
T2 sequence (Q14833 whole entry): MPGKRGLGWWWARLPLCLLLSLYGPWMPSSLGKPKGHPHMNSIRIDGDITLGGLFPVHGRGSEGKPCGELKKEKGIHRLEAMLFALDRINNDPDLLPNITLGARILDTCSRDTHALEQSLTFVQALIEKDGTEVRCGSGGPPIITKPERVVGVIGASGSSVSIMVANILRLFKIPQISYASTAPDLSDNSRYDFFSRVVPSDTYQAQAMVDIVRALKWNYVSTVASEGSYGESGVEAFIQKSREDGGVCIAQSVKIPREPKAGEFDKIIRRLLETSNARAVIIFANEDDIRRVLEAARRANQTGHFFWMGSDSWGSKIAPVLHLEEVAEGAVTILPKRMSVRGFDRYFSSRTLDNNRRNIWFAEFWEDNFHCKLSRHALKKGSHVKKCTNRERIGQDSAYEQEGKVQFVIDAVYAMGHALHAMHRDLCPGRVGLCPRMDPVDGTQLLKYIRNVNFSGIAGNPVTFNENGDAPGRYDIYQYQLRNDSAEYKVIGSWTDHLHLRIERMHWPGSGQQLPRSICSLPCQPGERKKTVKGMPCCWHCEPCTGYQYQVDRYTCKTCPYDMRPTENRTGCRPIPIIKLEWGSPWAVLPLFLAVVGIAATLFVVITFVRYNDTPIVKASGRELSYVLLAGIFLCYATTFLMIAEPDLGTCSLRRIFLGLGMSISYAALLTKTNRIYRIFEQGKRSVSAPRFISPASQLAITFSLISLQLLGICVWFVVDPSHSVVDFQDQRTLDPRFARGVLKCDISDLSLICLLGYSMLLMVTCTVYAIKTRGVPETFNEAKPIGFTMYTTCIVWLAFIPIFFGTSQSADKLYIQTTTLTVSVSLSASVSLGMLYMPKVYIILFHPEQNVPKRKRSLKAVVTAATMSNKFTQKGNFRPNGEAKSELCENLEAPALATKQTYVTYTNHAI
Cytochrome P450 2C9, sequence (P11712 whole entry): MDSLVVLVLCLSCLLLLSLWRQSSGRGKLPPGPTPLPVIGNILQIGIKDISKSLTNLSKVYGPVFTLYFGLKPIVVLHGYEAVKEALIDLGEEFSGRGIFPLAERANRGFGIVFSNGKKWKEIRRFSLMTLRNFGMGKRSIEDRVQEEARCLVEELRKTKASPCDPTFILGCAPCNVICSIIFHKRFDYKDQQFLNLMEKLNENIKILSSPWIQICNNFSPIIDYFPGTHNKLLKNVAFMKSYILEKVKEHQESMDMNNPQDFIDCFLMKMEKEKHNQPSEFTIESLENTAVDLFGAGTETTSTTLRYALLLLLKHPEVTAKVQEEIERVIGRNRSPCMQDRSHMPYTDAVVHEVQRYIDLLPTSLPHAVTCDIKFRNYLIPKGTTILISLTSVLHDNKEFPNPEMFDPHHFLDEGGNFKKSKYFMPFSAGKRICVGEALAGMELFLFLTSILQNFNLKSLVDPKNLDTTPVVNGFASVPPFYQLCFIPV

## N[C@H](C(=O)O)c1cc(O)cc(O)c1
[1]
  Activity: 13.8 Hz

## C[C@@H](NC(=O)c1ccc(C#Cc2cccc(F)c2)cn1)C(C)(C)O
[2]
  Activity: Toxic
[3]
  Activity: Toxic

## CC1(C)C2C(=O)N(c3ccc(NC(=O)c4ccccn4)cc3Cl)C(=O)C21 (stereo not drawn)
[4]
  IC50: 140 nM

## Cc1ccoc1C(=O)Nc1ccc(N2C(=O)c3ccc(Cl)cc3C2=O)c(Cl)c1
[5]
  EC50: 113 nM
[6]
  Drug metabolism: metabolite_detected
[7]
  Drug metabolism: metabolite_detected
[8]
  IC50: > 30 µM
[9]; read-out: EC50
  EC50: 2250 nM
[9]; read-out: pEC50 (converted)
  EC50: 2290 nM
[10]
  Kp at 0.25 h: 0.63
[11]
  clearance: 33 mL/min/kg
[12]
  fold change (FC): 2
[13]
  %max: 94%
[14]
  CLint scaled at 1 µM: 2.9 mL/min/kg
[15]
  fold change (FC): 2
[16]
  Stability: Unstable
[17]
  Drug metabolism: metabolite_detected
[18]
  Drug metabolism: metabolite_detected
[19]
  concentration: 1400 nM
[20]
  %max: 107%
[21]
  Activity: Non-toxic
[22]
  Drug metabolism: metabolite_detected
[23]
  IC50: > 30 µM
[24]
  fold change (FC): 8.3
[25]
  Stability: Unstable
[26]
  EC50: 80.9 nM
[27]
  Vdss: 1.76 L/kg
[28]
  MRT: 53.5 min
[29]
  fold change (FC): 2
[30]
  Activity: < 20%
[31]
  fold change (FC): 2
[32]
  %max: 89%
[33]
  concentration at 0.25 h: 108 ng/mL
[34]
  fold change (FC): 2
[35]
  IC50: > 30 µM
[36]
  half-life: 91.1 min
[37]
  Drug metabolism: metabolite_detected
[38]
  concentration at 0.25 h: 173 ng/mL
[39]
  IC50: > 30 µM
[40]
  fold change (FC): 2

## O=C(Nc1nc(C(F)(F)F)co1)C1c2ccccc2Oc2ccccc21
[10]
  Kp at 0.25 h: 0.29
[11]
  clearance: 35 mL/min/kg
[21]
  Activity: Non-toxic
[23]
  IC50: > 30 µM
[27]
  Vdss: 1.34 L/kg
[28]
  MRT: 50 min
[33]
  concentration at 0.25 h: 81 ng/mL
[41]
  Fu: 0.014
[35]
  IC50: > 30 µM
[36]
  half-life: 54 min
[38]
  concentration at 0.25 h: 276 ng/mL
[42]
  Fu: 0.003

## O=C(Nc1ccc(N2C(=O)c3cccc(Cl)c3C2=O)c(Cl)c1)c1ncccc1Cl
[5]
  EC50: 356 nM
[8]
  IC50: > 30 µM
[16]
  Stability: Unstable
[23]
  IC50: > 30 µM
[25]
  Stability: Unstable
[26]; hek293
  EC50: 390 nM
[33]
  concentration at 0.25 h: 284 ng/mL
[35]
  IC50: > 30 µM
[38]
  concentration at 0.25 h: 336 ng/mL
[39]
  IC50: > 30 µM

From ChEMBL document CHEMBL3627606, “Development of Novel, CNS Penetrant Positive Allosteric Modulators for the Metabotropic Glutamate Receptor Subtype 1 (mGlu1), Based on an N-(3-Chloro-4-(1,3-dioxoisoindolin-2-yl)phenyl)-3-methylfuran-2-carboxamide Scaffold, That Potentiate Wild Type and Mutant mGlu1 Receptors Found in …” (J Med Chem, 2015)
